From ChEMBL document CHEMBL3877241 (J Med Chem, 2016)
The source made the active and inactive calls. No cut-off for these calls is given here.

What was measured:
[1] = target: Histone deacetylase 2 (Homo sapiens, UniProt Q92769); assay: Inhibition of full length human recombinant C-terminal GST-tagged HDAC2 (1 to 488 residues) expressed in insect cells preincubated with enzyme followed by fluorogenic Arg-His-Lys-Lys(Ac)-AMC substrate addition measured after 2 hrs by fluorescence assay
[2] = system: MOLM-14; assay: Induction of apoptosis in human MOLM14 cells assessed as necrotic cells at 1.5 uM after 48 hrs by Annexin-V FITC/propidium iodide staining based flow cytometry (reference value: 0.1%); format: functional
[3] = system: MOLM-14; assay: Induction of apoptosis in human MOLM14 cells assessed as late apoptotic cells at 1.5 uM after 48 hrs by Annexin-V FITC/propidium iodide staining based flow cytometry (reference value: 2.1 to 2.2%); format: functional
[4] = system: Tyrosine-protein kinase JAK2 (Homo sapiens), O60674 [V617F]; assay: Inhibition of JAK2 V617F mutant in HEL 92.1.7 cells assessed as decrease in STAT5 phosphorylation at antiproliferative IC50 after 1 hr by immunoblot method; format: cell-based
Sequence of Tyrosine-protein kinase JAK2 (Homo sapiens), O60674 [V617F] (O60674 whole entry V617F, the tested form may be a part): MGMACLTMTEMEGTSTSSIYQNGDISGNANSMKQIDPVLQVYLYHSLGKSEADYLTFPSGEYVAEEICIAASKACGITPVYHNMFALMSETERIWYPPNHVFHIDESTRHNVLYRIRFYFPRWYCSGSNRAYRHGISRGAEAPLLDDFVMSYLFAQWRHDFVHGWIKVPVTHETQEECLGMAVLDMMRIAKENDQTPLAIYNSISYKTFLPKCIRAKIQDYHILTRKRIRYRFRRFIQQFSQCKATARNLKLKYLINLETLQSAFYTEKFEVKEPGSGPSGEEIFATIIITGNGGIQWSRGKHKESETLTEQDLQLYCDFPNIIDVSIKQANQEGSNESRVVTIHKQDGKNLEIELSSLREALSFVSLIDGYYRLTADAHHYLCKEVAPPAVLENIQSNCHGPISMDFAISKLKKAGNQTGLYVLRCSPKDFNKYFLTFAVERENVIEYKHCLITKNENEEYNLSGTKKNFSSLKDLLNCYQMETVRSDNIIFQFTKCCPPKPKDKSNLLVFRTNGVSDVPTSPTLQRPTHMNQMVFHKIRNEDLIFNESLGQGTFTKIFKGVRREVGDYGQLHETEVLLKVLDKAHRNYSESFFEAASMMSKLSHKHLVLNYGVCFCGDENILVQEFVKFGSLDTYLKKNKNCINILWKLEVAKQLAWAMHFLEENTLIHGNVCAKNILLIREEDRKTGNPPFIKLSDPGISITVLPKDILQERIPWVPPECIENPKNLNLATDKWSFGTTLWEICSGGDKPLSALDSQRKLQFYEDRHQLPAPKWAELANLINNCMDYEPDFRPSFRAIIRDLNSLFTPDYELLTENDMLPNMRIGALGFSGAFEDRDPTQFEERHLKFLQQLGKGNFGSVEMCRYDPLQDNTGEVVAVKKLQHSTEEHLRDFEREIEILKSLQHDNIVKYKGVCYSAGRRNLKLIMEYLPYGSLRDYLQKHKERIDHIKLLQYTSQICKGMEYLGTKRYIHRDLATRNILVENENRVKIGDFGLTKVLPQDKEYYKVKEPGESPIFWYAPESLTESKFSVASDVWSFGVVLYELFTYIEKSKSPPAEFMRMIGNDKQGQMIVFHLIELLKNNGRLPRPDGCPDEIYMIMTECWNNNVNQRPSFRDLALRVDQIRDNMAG
Method in brief: (§1)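 HEL92.1.7 cells seeded at 5x10^5/mL and treated 1 h at 0, 0.1, 0.5 and 1 μM. Lysed in RIPA with phosphatase/protease inhibitors, run on 10% SDS-PAGE and blotted to PVDF. Probed for acetyl-tubulin, acetyl-H3 (Lys9/Lys14), p-JAK2 (Y1007/1008) and p-STAT5 (Tyr694); membranes re-probed for tubulin, H3, JAK2 and STAT5. Quantified by densitometry.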

[5] = Antiproliferative activity against human KG1 cells after 48 hrs by CellTiter-Glo assay; format: functional, cell-based; conditions: KG-1, 48 h
[6] = system: Tyrosine-protein kinase JAK2 (Homo sapiens), O60674 [V617F]; assay: Induction of JAK2 V617F mutant phosphorylation at Y1007/8 residues in HEL 92.1.7 cells at 0.1 to 1 uM after 1 hr by immunoblot method; format: cell-based; method in brief: as §1
[7] = target: T1, Protein deacetylase HDAC6 (Homo sapiens, UniProt Q9UBN7); assay: Inhibition of full length human recombinant N-terminal GST-tagged HDAC6 (1 to 1215 residues) expressed in sf9 cells preincubated with enzyme followed by fluorogenic Arg-His-Lys-Lys(Ac)-AMC substrate addition measured after 2 hrs by fluorescence assay
T1 sequence (Q9UBN7 whole entry): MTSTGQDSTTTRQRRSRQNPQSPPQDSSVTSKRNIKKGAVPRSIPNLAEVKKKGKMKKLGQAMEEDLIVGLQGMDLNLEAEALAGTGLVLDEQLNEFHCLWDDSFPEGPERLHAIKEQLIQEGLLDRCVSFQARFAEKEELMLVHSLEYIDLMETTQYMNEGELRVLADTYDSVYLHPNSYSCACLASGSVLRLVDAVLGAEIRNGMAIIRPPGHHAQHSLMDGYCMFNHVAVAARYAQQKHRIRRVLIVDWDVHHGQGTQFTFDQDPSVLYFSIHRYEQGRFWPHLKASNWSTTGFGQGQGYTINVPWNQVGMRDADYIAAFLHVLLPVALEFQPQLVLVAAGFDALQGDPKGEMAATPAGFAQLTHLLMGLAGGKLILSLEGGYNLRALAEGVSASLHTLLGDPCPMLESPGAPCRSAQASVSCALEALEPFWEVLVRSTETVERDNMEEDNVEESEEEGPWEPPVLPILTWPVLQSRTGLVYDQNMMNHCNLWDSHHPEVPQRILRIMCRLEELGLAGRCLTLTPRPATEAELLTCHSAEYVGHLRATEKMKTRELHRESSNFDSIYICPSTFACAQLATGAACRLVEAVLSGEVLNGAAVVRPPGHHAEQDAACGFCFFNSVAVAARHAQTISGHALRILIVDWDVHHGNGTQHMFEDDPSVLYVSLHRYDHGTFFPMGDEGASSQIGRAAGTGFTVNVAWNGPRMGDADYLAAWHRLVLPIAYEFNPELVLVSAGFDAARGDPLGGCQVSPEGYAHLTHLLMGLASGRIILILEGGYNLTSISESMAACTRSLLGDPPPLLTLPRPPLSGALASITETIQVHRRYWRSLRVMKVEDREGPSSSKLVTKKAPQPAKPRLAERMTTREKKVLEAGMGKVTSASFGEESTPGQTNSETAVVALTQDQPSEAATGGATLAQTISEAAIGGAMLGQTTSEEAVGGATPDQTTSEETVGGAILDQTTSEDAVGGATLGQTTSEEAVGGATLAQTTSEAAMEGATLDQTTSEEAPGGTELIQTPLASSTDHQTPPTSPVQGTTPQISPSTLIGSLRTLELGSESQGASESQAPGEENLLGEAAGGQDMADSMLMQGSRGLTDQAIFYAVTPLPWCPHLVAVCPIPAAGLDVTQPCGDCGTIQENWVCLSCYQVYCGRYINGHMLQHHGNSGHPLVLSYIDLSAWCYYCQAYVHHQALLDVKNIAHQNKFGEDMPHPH

[8] = Antiproliferative activity against human MOLM14 cells harboring FLT3-ITD mutant after 48 hrs by CellTiter-Glo assay; format: functional, cell-based; conditions: MOLM-14, 48 h
[9] = target: Mitogen-activated protein kinase 10 (Homo sapiens, UniProt P53779); assay: Inhibition of human MAPK10 (V28 to Q422 residues) expressed in mammalian expression system assessed as residual activity at 100 nM by KINOMEScan assay relative to control
Sequence of Mitogen-activated protein kinase 10 (P53779 whole entry, the tested form may be a part): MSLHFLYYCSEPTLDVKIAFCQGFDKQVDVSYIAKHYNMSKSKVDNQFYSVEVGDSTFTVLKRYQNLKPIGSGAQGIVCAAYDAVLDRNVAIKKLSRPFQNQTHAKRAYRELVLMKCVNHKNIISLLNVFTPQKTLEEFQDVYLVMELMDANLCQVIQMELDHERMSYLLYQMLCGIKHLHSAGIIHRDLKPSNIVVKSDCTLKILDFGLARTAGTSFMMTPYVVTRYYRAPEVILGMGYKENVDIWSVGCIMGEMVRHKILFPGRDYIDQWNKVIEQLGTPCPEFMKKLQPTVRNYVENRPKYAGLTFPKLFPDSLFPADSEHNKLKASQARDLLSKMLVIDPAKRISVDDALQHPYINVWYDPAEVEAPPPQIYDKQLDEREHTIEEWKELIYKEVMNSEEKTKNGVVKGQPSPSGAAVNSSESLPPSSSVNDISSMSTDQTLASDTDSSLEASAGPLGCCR
Method in brief: (§2)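 DiscoveRx competition-binding panel of 97 kinases, measuring binding to the kinase ATP site rather than catalytic turnover. The test compound was run at a single 100 nM concentration. Results are given as % of control binding.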

[10] = system: MOLM-14; assay: Induction of apoptosis in human MOLM14 cells assessed as necrotic cells at 0.75 uM after 48 hrs by Annexin-V FITC/propidium iodide staining based flow cytometry (reference value: 0.1%); format: functional
Method in brief: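 MOLM-14 cells treated 48 h at the stated concentrations; doxorubicin as positive control. Stained with Annexin V-FITC and propidium iodide and analysed by flow cytometry (at least 10,000 events). Gated quadrants: Annexin V−/PI− viable, Annexin V+/PI− early apoptotic, Annexin V+/PI+ late apoptotic.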

[11] = target: Non-receptor tyrosine-protein kinase TYK2 (Homo sapiens, UniProt P29597); assay: Inhibition of human TYK2 (V877 to C1187 residues) expressed in mammalian expression system assessed as residual activity at 100 nM by KINOMEScan assay relative to control; method in brief: as §2
Sequence of Non-receptor tyrosine-protein kinase TYK2 (P29597 whole entry, the tested form may be a part): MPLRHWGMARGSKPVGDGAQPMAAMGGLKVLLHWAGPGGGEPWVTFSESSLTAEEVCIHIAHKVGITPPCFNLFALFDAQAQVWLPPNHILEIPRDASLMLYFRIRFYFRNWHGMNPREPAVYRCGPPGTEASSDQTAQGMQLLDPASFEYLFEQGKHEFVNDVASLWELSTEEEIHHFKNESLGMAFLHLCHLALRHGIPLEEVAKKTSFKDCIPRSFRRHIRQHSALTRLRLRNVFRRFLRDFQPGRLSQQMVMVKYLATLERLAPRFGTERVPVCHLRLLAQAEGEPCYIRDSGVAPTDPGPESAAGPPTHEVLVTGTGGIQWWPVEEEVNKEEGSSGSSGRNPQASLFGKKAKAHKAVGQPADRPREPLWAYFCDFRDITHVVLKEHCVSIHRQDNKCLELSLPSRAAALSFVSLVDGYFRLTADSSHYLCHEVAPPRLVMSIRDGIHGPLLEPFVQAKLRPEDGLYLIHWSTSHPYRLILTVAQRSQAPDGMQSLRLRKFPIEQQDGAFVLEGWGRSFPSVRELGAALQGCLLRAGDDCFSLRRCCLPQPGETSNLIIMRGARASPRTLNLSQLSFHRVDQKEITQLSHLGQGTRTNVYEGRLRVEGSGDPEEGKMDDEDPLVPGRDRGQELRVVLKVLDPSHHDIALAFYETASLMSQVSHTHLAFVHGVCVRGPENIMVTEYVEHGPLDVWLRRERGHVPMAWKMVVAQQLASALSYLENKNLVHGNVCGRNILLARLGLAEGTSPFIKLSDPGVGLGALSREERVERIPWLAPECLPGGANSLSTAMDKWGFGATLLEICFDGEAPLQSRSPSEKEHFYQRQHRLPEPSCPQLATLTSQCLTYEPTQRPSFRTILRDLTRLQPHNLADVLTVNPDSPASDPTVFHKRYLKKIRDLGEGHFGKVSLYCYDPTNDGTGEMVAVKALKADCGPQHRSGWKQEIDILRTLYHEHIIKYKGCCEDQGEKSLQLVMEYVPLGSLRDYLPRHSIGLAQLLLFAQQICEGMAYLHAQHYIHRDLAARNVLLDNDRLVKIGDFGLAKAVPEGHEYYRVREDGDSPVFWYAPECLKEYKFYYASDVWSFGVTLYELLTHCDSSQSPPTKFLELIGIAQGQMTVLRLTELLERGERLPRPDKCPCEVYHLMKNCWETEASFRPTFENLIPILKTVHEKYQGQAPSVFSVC

[12] = target: Tyrosine-protein kinase JAK3 (Homo sapiens) (UniProt P52333); assay: Inhibition of JAK3 (unknown origin) at 0.1 uM preincubated for 20 mins followed by [33P]ATP addition measured after 120 mins by Hotspot assay relative to control
Sequence of Tyrosine-protein kinase JAK3 (Homo sapiens) (P52333 whole entry): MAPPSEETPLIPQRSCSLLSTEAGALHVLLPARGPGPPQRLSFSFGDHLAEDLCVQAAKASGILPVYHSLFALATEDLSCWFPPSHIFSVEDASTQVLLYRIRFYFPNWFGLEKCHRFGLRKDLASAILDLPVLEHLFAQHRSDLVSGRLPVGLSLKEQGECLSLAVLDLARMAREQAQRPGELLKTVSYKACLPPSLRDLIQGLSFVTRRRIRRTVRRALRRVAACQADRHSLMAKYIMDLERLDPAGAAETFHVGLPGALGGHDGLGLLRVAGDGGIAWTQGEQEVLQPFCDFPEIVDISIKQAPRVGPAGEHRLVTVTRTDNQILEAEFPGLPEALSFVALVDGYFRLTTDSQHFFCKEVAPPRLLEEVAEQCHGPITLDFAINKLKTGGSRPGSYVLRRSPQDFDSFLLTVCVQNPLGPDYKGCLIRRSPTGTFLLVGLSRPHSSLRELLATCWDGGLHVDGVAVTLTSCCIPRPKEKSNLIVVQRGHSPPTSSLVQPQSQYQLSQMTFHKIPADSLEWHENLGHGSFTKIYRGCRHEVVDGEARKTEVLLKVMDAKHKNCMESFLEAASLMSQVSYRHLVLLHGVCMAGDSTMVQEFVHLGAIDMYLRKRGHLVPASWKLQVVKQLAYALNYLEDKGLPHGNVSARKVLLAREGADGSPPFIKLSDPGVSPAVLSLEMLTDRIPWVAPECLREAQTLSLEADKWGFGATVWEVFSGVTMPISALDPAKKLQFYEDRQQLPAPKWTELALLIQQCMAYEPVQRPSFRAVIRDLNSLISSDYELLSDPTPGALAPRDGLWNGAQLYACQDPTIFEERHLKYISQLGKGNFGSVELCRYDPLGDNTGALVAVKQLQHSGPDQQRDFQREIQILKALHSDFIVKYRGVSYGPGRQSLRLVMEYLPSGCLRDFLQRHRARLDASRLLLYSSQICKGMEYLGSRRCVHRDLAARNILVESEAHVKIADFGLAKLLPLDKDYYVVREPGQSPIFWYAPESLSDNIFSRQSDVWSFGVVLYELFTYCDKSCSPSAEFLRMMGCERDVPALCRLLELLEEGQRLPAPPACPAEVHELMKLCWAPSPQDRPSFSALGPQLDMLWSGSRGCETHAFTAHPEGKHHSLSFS
Method in brief: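 Radiometric HotSpot kinase assay. Buffer: 20 mM HEPES pH 7.5, 10 mM MgCl2, 1 mM EGTA, 0.02% Brij35, 0.02 mg/mL BSA, 0.1 mM Na3VO4, 2 mM DTT, 1% DMSO. Compound added about 20 min before ATP/[33P]ATP (10 μM final). Reactions run 120 min at 25 °C, spotted on P81 filters and washed in phosphoric acid. Activity expressed relative to DMSO after background subtraction. Single-concentration panel at 100 nM in duplicate.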

Sequence of Histone deacetylase 2 (Q92769 whole entry, the tested form may be a part): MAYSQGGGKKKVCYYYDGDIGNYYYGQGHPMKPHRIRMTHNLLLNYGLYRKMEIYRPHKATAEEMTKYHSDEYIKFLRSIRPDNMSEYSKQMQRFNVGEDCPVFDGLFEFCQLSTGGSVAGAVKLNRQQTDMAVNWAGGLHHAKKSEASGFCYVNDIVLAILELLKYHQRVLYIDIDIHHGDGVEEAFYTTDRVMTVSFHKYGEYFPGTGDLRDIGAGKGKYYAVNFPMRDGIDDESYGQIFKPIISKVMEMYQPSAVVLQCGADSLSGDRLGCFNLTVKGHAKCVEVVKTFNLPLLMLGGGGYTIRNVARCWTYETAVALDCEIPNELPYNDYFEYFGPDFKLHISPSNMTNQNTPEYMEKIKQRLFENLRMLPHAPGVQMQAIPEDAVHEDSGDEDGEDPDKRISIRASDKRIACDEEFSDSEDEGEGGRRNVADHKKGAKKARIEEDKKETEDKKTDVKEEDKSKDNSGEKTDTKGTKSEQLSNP

In the case of `O=C(CCCCCCOc1ccc2cc1COC/C=C/COCc1cccc(c1)-c1ccnc(n1)N2)NO`, the IC50 [1] is reported as 49 nM, the Activity [2] is reported as 0.3% and the Activity [3] is reported as 13%. For the same molecule, the inhibition [4] was “Active”, the IC50 [5] was 1630 nM and the Activity [6] was “Active”. The IC50 [7] was 2.1 nM, the IC50 [8] was 1140 nM and the Activity [9] was 29%. It also gave an Activity [10] of 0%, an Activity [11] of 4.9% and an inhibition [12] of 55%.
